An excerpt weighted towards active compounds, which were near 1.7% of everything screened.
Scp-1 inhibitor = Scp-1 (human) phosphatase inhibition; inhibition, % at 20 µM; Q9GZU7; AID 493091; hit rate 0.88% among 340,000; Recombinant Scp1, phosphopeptide, malachite green phosphate absorbance;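 active means inhibition above about 50% at 20 µM, limit read from the data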;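 further: plate controls were DMSO wells with enzyme for no effect and wells lacking enzyme for full effect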
Target sequence (Q9GZU7 76-261 limits assumed): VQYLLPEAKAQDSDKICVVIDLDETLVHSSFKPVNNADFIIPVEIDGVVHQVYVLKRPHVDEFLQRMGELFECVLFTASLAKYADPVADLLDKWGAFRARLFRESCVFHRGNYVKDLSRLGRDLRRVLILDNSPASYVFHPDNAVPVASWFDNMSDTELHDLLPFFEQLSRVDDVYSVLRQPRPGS
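Times: enzyme reaction 45 min at room temperature, colour 5 min, stabilisation 30 min. Material: SCP-1 catalytic fragment, aa 76-261. Medium: Acidic Tris acetate buffer with magnesium and detergent. Signal: colorimetric free-phosphate detection, absorbance 630 nm. Read-out basis: % inhibition of SCP-1 phosphate liberation. Reagent: Phosphorylated 17-residue peptide substrate.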
STEP inh = inhibitors of human striatal-enriched phosphatase STEP; P54829; recombinant STEP, OMFP fluorogenic substrate, fluorescence; inhibition, % at 20 µM; hit rate 0.25% among 360,000; AID 588621;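 active means inhibition at 20 µM, scaled per plate between control wells, above about 37%, limit read from the data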;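 further: 0% = DMSO with enzyme and substrate and 100% = substrate only without enzyme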
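material = STEP tyrosine phosphatase | reagent = fluorogenic phosphatase substrate OMFP at 25 µM final | doses = single compound dose of 20 µM, 1% DMSO final | schedule = 20 min reaction, room temperature, in the dark | measured by = fluorescence, 480/540 nm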
SUMO1-SIM PPI = modulators of human SUMO1-mediated protein-protein interactions | P63165 | SUMO1 binding to a labelled peptide, TR-FRET, 1 h | inhibition, % at 20 µM | hit rate 0.33% among 360,000 | AID 602429; in the data active means inhibition above about 37%
Target sequence (P63165 whole entry, looked up): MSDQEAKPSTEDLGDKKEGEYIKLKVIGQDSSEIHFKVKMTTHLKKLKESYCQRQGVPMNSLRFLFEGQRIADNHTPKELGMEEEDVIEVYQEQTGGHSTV
LMPTP block = blocks human LMPTP phosphatase. recombinant LMPTP-A, OMFP fluorogenic substrate, fluorescence intensity. hit rate 0.22% among 360,000. inhibition, % at 20 µM. AID 651560. P24666;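 active means compounds that cut the enzyme signal by at least half of the control window in the single-dose screen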;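 further: plate controls were DMSO wells with enzyme plus substrate for no effect and substrate without enzyme for full effect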
Target sequence (P24666 whole entry, looked up): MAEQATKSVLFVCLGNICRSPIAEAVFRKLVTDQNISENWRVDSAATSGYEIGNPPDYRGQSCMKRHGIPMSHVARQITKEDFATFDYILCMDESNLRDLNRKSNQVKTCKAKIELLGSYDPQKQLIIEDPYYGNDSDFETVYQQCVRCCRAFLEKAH
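Test system: LMPTP-A, protein tyrosine phosphatase of low molecular weight; Input: 0.625 nM enzyme; Incubation: 50 min dark incubation at room temperature; Signal: endpoint fluorescence intensity from OMFP dephosphorylation; Read-out basis: % inhibition versus control wells.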
CASP6 VEID inh = blocks human caspase-6 cleavage activity. purified caspase-6, Z-VEID-R110 cleavage fluorescence. hit rate 0.53% among 350,000. inhibition, % at 12.5 µM;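 active means mean inhibition across replicates at least about 35%, with every replicate also reaching that limit, limit read from the data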;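 further: 0% = median of neutral control wells and 100% = no fluorescence left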
Target sequence (P55212 24-179 limits assumed): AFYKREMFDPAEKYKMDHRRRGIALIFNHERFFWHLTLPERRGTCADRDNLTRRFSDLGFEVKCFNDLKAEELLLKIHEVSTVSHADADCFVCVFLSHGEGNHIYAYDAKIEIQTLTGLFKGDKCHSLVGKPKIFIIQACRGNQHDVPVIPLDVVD
Target sequence (P55212 194-293 limits assumed): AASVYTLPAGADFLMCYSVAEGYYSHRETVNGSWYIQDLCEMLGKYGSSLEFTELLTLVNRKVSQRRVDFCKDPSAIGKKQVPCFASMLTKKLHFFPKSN
DNMT1 block = blocks human DNA methyltransferase DNMT1. P26358. DNMT1 molecular beacon, Hinp1I cleavage, fluorescence. inhibition (reported as % activation of signal), % at 10 µM. hit rate 0.83% among 360,000. AID 588458; in the data active means inhibition above about 50%
Scp-1 conf = Scp-1 (human) inhibition, single-dose confirmed; inhibition, % at 20 µM; shares compounds with Scp-1 inhibitor; hit rate 61% among 2,500; recombinant SCP-1 catalytic domain, phosphate release, malachite green absorbance; AID 540281;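 further: plate controls were DMSO with enzyme for no effect and buffer wells lacking enzyme for full effect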
MG interference = colorimetric interference in Scp-1 counter-screen. shares compounds with Scp-1 inhibitor. Colorimetric interference counterscreen, malachite green absorbance 630 nm. apparent inhibition (interference), % at 20 µM. 2,500 tested, under 10 active. AID 540313;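 further: compounds added after enzyme reaction finished so only phosphate colour detection is probed; plate controls were DMSO wells with completed Scp-1 reaction for no effect and substrate wells lacking enzyme for full effect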
Scp-1 Tm shift = Scp-1 (human) binding by thermal shift. shares compounds with Scp-1 inhibitor. Recombinant SCP1, Sypro Orange thermal shift Tm. thermal shift relative to vanadate control, % at 40 µM. hit rate 25% among 1,500. AID 540329;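 active means substances whose mean melting-temperature shift, as a percentage of the reference inhibitor's shift, reaches about 5.3%, limit read from the data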;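 further: 0% = Tm of DMSO wells and 100% = Tm with sodium orthovanadate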
* = called active by the depositor; / = not tested or not shown.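 How the source made its calls, unless noted: active means inhibition of at least 30% at 20 µM; inactive means the rest.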

SMILES	Scp-1 inhibitor	STEP inh	SUMO1-SIM PPI	LMPTP block	CASP6 VEID inh	DNMT1 block	Scp-1 conf	MG interference	others
Cc1c(CCC(=O)O)c(=O)oc2c(C)c3occ(-c4ccc(Cl)cc4)c3cc12	63.7*	34.8	36.9	87.7*	29.3	3.7	77.3*	-23.0	Scp-1 Tm shift=-18.3
COc1ccc(C(=O)NCc2nnc(SCC(=O)Nc3ccccc3OC)o2)cc1	-5.2	-0.5	1.1	-1.2	-4.5	-0.6	/	/
O=C(NCC1CCCCC1)c1ccc2sc([C@H]3C[C@H](O)[C@@H](CO)O3)nc2c1	/	-3.2	1.2	-2.3	8.8	-2.4	/	/
O=C(COC(=O)c1cc(=O)[nH]c2ccccc12)NC(=O)NC1CCCCC1	-5.9	-2.3	-6.4	1.3	/	1.1	-19.4	-16.1
COc1ccc(/C=N/NC(=O)C(Cc2c[nH]c3ccccc23)NC(=O)OCC(C)C)cc1[N+](=O)[O-] (stereo not given)	65.1*	-0.8	-5.9	-0.7	/	-3.7	-10.9	-13.1
C=C(C)C(=O)Nc1cccc(C2=NOC3(C2)C[C@@H](C(N)=O)N(C(=O)CCCCC)C3)c1 (stereo not given in full)	82.8*	/	/	/	59.4*	/	68.8*	-9.6	Scp-1 Tm shift=-5.6
C=CCn1c(SCc2nc3sc(C(=O)O)c(C)c3c(=O)[nH]2)nnc1-c1ccc(C(C)(C)C)cc1	69.2*	8.2	16.0	0.5	4.5	10.5	54.7*	-14.2	Scp-1 Tm shift=1.2
O=c1oc2cc(OCc3ccc([N+](=O)[O-])cc3)ccc2c2c1CCCC2	-6.0	-1.5	-7.1	0.6	/	14.7	/	/
CC(C)C(C)N(Cc1ccc(C(=O)O)cc1)C(=O)c1ccc2ccccc2n1 (stereo not given)	-3.6	-2.7	-3.7	-5.2	-1.8	-6.0	/	/
Cc1cc(C(=O)N/N=C/c2cc(Br)ccc2OC(=O)c2ccccc2)n[nH]1	94.4*	4.7	-1.4	33.3	/	15.2	64.5*	-5.2	Scp-1 Tm shift=-2.8
O=C(CSc1nc2sc3c(c2c(=O)n1-c1ccccc1)CCCC3)N/N=C/c1ccccc1C(=O)O	78.4*	76.2*	5.0	1.0	/	5.1	48.9*	-8.2	Scp-1 Tm shift=-5.0
CC1CC(C)CN(C(=O)COC(=O)/C=C/c2ccco2)C1 (stereo not given)	59.0*	14.7	-16.6	4.8	33.8	34.5	47.9*	-17.8	Scp-1 Tm shift=-20.5
O=C1CSC(=S)N1Cc1cccnc1	5.6	0.2	-1.9	0.4	/	-5.9	/	/
COc1ccc(-c2cc(-c3ccco3)[nH]c(=O)c2C#N)cc1	30.9	5.9	-19.6	15.7	31.7	-6.4	/	/
CCOc1cc(C(=O)Nc2cc(C)ccc2C)ccc1OCC(=O)N1CCCCC1	10.7	1.3	-4.7	0.9	/	2.3	/	/
Nc1c(C(=O)O)ccc2c1C(=O)c1ccccc1C2=O	0.4	7.7	10.2	8.7	21.6	-1.0	/	/
O=C(CSc1nnc(NC2CCCCC2)s1)Nc1ccc2c(c1)C(=O)c1ccccc1C2=O	8.7	1.2	-12.2	3.6	-4.3	-1.8	/	/
O=C1/C(=C\c2cccc([N+](=O)[O-])c2O)SC(=S)N1Cc1ccccc1	73.3*	6.5	22.5	9.4	17.9	7.5	15.5	-24.7
O=C(NCCc1ccccc1)c1ccc(-c2ccc(F)cc2)o1	26.4	-1.9	-4.5	0.7	-1.8	6.6	/	/
Nc1c(C(=O)OCC(=O)Nc2cccc([N+](=O)[O-])c2)[nH]c(=O)[nH]c1=O	66.7*	9.2	3.3	33.2	15.6	-2.8	65.4*	-0.8	Scp-1 Tm shift=6.1*
O=c1c(O[C@@H]2O[C@H](CO)C(O)C2O)c(-c2ccc(O)c(O)c2)oc2cc(O)cc(O)c12 (stereo not given in full)	-14.6	0.5	-4.5	-1.4	/	13.8	/	/
CC(C)CNC(=O)C(=O)NN=C1CCCCCC1	0.0	-0.7	-2.5	-0.5	/	-7.5	/	/
Cc1cc(Oc2nnnn2-c2ccccc2)ccc1Cl	-9.7	3.0	0.9	1.0	/	-0.4	/	/
O=C1/C(=C\c2ccc(O)cc2)SC(=S)N1c1cccnc1	98.4*	34.4	-13.4	24.6	-0.7	-1.1	15.8	-12.6
Cc1ccc(N2C(=O)C3C4C=CC(CNC(=S)N5CCN(c6ccccn6)CC5)(O4)C3C2=O)cc1 (stereo not given)	-5.6	-1.3	-25.0	-0.6	3.5	-14.5	/	/
SMILES	Scp-1 inhibitor	STEP inh	SUMO1-SIM PPI	LMPTP block	CASP6 VEID inh	DNMT1 block	Scp-1 conf	MG interference	others
Cc1onc(-c2ccccc2Cl)c1C(=O)NCc1ccccc1F	-4.7	0.1	4.2	-0.8	2.9	2.5	/	/
COc1ccc(N=Cc2c(O)[nH]c3ccccc23)cc1	-2.2	1.6	-13.3	-0.9	/	-4.6	/	/
COC(=O)c1ccccc1NC(=O)/C=C/c1ccco1	40.6	3.6	-9.0	-0.7	-0.4	44.8	/	/
Nc1ncnc2c1ncn2[C@@H]1O[C@H](COP(=O)(O)O)[C@@H](O)[C@H]1O	2.1	-1.9	0.8	-1.2	/	2.2	/	/
NS(=O)(=O)c1ccc(NC(=O)CSc2nnc(NC3CC3)s2)cc1	86.6*	11.7	12.4	0.5	36.0*	33.7	46.6*	-24.1	Scp-1 Tm shift=1.6
O=[N+]([O-])c1ccc(N/N=C/c2cccc(O)c2O)c(S(=O)(=O)N2CCOCC2)c1	-5.4	-2.8	-14.5	5.8	2.6	-6.2	/	/
OCOCCCn1c(C2CCCN2c2nc(-c3ccc(F)cc3)cs2)nc2cc(Cl)c(N3CCCCC3)cc21 (stereo not given)	-5.8	3.7	0.4	6.1	-3.8	-22.2	/	/
C[C@@H]1CN([C@@H](C)CO)C(=O)c2cc(NC(=O)Cc3ccccc3)ccc2O[C@@H](C)CCCCO[C@H]1CN(C)Cc1ccc(C(=O)O)cc1	/	/	/	/	0.9	/	/	/
COc1ccc(C(CNS(=O)(=O)c2ccc(NC(C)=O)c(OC)c2)N2CCCC2)cc1 (stereo not given)	-5.2	-4.0	-1.9	-1.3	-7.5	-0.2	/	/
O=c1[nH]c(/C=C\c2ccc(O)c(O)c2)nc(O)c1[N+](=O)[O-]	23.0	5.2	3.3	-1.1	23.5	13.8	45.0*	-1.9	Scp-1 Tm shift=6.2*
COc1ccc(S(=O)(=O)N(C)C[C@H]2Oc3cc(Br)ccc3S(=O)(=O)N([C@H](C)CO)C[C@H]2C)cc1	/	-0.1	3.6	-0.9	2.7	0.7	/	/
CCSC1=N/C(=C\c2ccc(OC)cc2)C(=O)N1	50.1*	-1.9	-13.2	-1.4	6.2	3.7	1.7	-3.2
O=C1CCCN1CC(O)CS(=O)(=O)Cc1ccc(Cl)cc1 (stereo not given)	-7.0	-1.1	2.3	-1.7	-13.8	0.7	0.1	-3.0
CCn1cc(C(=O)NCc2ccc(C)cc2)c(=O)c2cc(S(=O)(=O)N(C)C)ccc21	-19.5	-1.0	9.4	0.5	14.7	-3.3	/	/

Source: PubChem BioAssay (several laboratories)
